In ChEMBL document CHEMBL1671821, “Syntheses of 2-amino and 2-halothiazole derivatives as high-affinity metabotropic glutamate receptor subtype 5 ligands and potential radioligands for in vivo imaging” (J Med Chem, 2011):
Blank lines part the entries; values can stand above or below the compound they belong to.

Columns and labels:
[1] = biological target: Metabotropic glutamate receptor 5 (Rattus norvegicus, UniProt P31424); assay: Displacement of [3H]MPEP from mGluR5 in rat brain; format: tissue-based
Sequence of Metabotropic glutamate receptor 5 (P31424 whole entry): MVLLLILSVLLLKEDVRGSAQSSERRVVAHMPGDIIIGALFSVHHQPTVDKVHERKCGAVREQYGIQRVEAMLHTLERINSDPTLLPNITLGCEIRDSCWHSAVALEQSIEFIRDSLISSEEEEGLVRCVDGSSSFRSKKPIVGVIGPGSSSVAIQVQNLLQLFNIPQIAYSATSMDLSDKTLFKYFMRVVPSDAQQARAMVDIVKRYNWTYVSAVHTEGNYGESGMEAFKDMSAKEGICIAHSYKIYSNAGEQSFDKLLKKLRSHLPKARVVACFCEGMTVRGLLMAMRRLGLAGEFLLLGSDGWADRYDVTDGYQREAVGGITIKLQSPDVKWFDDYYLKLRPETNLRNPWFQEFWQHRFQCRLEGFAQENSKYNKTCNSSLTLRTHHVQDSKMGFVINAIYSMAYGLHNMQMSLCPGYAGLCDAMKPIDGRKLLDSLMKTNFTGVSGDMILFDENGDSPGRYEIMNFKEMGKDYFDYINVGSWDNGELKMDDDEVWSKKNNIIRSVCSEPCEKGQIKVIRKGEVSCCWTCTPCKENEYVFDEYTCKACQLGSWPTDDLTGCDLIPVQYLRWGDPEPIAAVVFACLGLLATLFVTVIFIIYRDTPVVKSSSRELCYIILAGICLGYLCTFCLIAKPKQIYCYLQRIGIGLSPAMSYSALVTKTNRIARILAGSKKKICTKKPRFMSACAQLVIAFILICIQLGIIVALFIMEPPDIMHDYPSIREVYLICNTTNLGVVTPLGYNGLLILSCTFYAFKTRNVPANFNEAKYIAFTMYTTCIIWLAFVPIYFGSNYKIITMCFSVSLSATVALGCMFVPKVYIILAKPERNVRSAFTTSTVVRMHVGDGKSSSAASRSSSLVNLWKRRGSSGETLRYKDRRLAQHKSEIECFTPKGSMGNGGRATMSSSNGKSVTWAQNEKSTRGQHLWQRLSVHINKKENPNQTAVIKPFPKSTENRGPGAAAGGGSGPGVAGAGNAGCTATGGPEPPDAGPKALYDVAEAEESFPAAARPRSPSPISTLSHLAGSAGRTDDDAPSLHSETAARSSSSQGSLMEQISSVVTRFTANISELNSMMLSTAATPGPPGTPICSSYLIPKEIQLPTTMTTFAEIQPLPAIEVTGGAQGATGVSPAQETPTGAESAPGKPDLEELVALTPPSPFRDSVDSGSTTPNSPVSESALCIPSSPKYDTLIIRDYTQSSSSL
In short: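 Competition binding on rat brain homogenate mGlu5 against [3H]MPEP at 1.0 nM. Run by the NIMH Psychoactive Drug Screening Program. Ki derived from triplicate determinations, n = 6 for some ligands. Values cited from earlier work were not measured here.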

[2] = Binding affinity to GABAA receptor
[3] = biological target: D(1B) dopamine receptor (Homo sapiens, UniProt P21918); assay: Binding affinity to dopamine D5 receptor
[4] = biological target: Alpha-2B adrenergic receptor (Homo sapiens, UniProt P18089); assay: Binding affinity to adrenergic alpha2B receptor
[5] = biological target: Muscarinic acetylcholine receptor M3 (Homo sapiens, UniProt P20309); assay: Binding affinity to muscarinic M3 receptor
[6] = biological target: Histamine H1 receptor (Homo sapiens, UniProt P35367); assay: Binding affinity to histamine H1 receptor
[7] = biological target: Beta-2 adrenergic receptor (Homo sapiens, UniProt P07550); assay: Binding affinity to adrenergic beta2 receptor
[8] = biological target: Muscarinic acetylcholine receptor M5 (Homo sapiens, UniProt P08912); assay: Binding affinity to muscarinic M5 receptor
[9] = Binding affinity to sigma 2 receptor
[10] = biological target: Alpha-2C adrenergic receptor (Homo sapiens, UniProt P18825); assay: Binding affinity to adrenergic Alpha-2C receptor
[11] = biological target: 5-hydroxytryptamine receptor 5A (Homo sapiens, UniProt P47898); assay: Binding affinity to 5HT5A receptor
[12] = biological target: 5-hydroxytryptamine receptor 2C (Homo sapiens, UniProt P28335); assay: Binding affinity to 5HT2C receptor
[13] = biological target: Delta-type opioid receptor (Homo sapiens, UniProt P41143); assay: Binding affinity to DOR
[14] = biological target: 5-hydroxytryptamine receptor 7 (Homo sapiens, UniProt P34969); assay: Binding affinity to 5HT7 receptor
[15] = biological target: Muscarinic acetylcholine receptor M2 (Homo sapiens, UniProt P08172); assay: Binding affinity to muscarinic M2 receptor
[16] = biological target: Metabotropic glutamate receptor 1 (Homo sapiens, UniProt Q13255); assay: Binding affinity to mGluR1 receptor
Sequence of Metabotropic glutamate receptor 1 (Q13255 whole entry): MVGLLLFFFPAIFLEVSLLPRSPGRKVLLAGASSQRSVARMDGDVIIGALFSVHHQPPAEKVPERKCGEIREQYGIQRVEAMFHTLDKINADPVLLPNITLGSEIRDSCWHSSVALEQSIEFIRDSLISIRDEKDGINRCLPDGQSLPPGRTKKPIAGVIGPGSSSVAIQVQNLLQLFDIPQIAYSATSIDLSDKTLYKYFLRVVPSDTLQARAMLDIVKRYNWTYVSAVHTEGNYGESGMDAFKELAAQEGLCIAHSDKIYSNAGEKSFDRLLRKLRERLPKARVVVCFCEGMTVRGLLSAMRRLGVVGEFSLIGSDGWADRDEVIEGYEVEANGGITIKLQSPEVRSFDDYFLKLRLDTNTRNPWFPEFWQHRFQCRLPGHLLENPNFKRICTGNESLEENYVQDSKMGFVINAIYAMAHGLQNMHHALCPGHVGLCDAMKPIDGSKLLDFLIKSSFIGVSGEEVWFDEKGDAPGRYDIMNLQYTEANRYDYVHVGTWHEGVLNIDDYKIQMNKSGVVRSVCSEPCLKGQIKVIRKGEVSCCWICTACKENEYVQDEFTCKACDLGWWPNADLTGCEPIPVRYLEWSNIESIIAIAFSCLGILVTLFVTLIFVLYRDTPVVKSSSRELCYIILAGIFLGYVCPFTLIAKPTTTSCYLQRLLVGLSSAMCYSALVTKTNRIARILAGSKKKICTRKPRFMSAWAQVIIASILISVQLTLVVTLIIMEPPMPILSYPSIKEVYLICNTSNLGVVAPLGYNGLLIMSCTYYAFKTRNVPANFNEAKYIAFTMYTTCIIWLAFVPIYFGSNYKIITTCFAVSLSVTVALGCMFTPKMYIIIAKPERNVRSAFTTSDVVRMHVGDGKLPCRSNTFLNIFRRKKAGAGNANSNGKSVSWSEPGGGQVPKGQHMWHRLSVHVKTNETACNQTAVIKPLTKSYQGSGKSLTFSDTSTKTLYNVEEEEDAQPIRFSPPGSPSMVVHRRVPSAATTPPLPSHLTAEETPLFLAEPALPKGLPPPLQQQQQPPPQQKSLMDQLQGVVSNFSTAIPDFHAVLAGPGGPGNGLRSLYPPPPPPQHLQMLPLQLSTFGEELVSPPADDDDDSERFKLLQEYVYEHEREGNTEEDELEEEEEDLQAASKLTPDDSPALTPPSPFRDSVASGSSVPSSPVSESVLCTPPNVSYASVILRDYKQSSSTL

[17] = biological target: Metabotropic glutamate receptor 8 (Homo sapiens, UniProt O00222); assay: Binding affinity to mGluR8 receptor
[18] = biological target: 5-hydroxytryptamine receptor 6 (Homo sapiens, UniProt P50406); assay: Binding affinity to 5HT6 receptor
[19] = biological target: 5-hydroxytryptamine receptor 1B (Homo sapiens, UniProt P28222); assay: Binding affinity to 5HT1B receptor
[20] = Binding affinity to benzodiazepine receptor in rat brain; format: tissue-based
[21] = biological target: Alpha-1B adrenergic receptor (Homo sapiens, UniProt P35368); assay: Binding affinity to adrenergic Alpha-1B receptor
[22] = biological target: 5-hydroxytryptamine receptor 2A (Homo sapiens, UniProt P28223); assay: Binding affinity to 5HT2A receptor
Sequence of 5-hydroxytryptamine receptor 2A (P28223 whole entry): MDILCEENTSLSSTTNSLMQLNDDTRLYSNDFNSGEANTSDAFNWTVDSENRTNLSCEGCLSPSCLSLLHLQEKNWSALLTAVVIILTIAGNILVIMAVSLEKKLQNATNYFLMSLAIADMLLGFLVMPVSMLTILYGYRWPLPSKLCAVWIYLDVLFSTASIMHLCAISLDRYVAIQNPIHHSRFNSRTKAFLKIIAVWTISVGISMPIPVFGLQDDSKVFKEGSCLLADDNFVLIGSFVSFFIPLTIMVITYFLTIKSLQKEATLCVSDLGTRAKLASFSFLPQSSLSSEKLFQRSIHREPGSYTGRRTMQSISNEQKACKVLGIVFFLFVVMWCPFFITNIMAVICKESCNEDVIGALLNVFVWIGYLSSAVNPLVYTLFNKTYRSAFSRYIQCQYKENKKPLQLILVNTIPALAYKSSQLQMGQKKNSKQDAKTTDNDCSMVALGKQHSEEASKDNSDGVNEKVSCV

[23] = biological target: D(1A) dopamine receptor (Homo sapiens, UniProt P21728); assay: Binding affinity to dopamine D1 receptor
[24] = biological target: D(4) dopamine receptor (Homo sapiens, UniProt P21917); assay: Binding affinity to dopamine D4 receptor
[25] = biological target: Sodium-dependent serotonin transporter (Homo sapiens, UniProt P31645); assay: Binding affinity to SERT receptor
[26] = biological target: Histamine H3 receptor (Homo sapiens, UniProt Q9Y5N1); assay: Binding affinity to histamine H3 receptor
[27] = biological target: Alpha-2A adrenergic receptor (Homo sapiens, UniProt P08913); assay: Binding affinity to adrenergic alpha2A receptor
Sequence of Alpha-2A adrenergic receptor (P08913 whole entry): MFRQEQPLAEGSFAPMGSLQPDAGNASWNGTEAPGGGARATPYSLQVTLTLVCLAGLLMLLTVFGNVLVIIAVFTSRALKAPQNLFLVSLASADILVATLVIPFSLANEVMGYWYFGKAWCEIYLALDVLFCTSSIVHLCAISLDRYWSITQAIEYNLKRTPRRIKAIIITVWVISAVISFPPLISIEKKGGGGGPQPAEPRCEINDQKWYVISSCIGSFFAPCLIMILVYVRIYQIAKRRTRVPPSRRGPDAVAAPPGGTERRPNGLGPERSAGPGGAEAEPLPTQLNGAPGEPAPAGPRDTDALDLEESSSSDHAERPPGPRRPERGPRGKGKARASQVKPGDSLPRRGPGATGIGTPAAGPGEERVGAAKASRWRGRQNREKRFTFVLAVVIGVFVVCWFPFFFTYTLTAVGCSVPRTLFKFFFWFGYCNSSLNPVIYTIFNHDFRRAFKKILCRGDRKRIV

[28] = biological target: Beta-1 adrenergic receptor (Homo sapiens, UniProt P08588); assay: Binding affinity to adrenergic beta1 receptor
[29] = biological target: Beta-3 adrenergic receptor (Homo sapiens, UniProt P13945); assay: Binding affinity to adrenergic beta3 receptor
[30] = biological target: Kappa-type opioid receptor (Homo sapiens, UniProt P41145); assay: Binding affinity to KOR
[31] = biological target: 5-hydroxytryptamine receptor 1A (Homo sapiens, UniProt P08908); assay: Binding affinity to 5HT1A receptor
[32] = biological target: D(2) dopamine receptor (Homo sapiens, UniProt P14416); assay: Binding affinity to dopamine D2 receptor
[33] = biological target: Sigma non-opioid intracellular receptor 1 (Homo sapiens, UniProt Q99720); assay: Binding affinity to sigma 1 receptor
Sequence of Sigma non-opioid intracellular receptor 1 (Q99720 whole entry): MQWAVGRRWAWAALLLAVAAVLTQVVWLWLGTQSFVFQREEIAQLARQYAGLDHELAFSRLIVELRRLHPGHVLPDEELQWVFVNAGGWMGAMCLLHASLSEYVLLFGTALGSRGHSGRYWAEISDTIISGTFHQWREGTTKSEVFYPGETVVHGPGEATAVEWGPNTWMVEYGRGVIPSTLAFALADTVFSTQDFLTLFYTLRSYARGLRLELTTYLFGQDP

[34] = biological target: 5-hydroxytryptamine receptor 1D (Homo sapiens, UniProt P28221); assay: Binding affinity to 5HT1D receptor
[35] = biological target: 5-hydroxytryptamine receptor 3A (Homo sapiens, UniProt P46098); assay: Binding affinity to 5HT3 receptor
Sequence of 5-hydroxytryptamine receptor 3A (P46098 whole entry): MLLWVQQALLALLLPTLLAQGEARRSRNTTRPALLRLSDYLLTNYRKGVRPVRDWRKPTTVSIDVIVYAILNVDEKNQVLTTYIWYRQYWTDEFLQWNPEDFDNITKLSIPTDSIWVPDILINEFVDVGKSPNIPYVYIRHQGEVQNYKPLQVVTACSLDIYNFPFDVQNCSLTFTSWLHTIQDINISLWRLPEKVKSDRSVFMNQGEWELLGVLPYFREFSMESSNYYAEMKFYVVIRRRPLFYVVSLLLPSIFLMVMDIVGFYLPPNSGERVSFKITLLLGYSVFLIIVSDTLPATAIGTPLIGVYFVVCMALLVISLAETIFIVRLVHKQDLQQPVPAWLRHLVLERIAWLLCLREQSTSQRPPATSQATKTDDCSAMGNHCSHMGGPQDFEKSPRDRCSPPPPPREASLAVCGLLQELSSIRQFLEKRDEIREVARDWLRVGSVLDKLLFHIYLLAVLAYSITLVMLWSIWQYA

[36] = biological target: 5-hydroxytryptamine receptor 2B (Homo sapiens, UniProt P41595); assay: Binding affinity to 5HT2B receptor
[37] = biological target: Histamine H2 receptor (Homo sapiens, UniProt P25021); assay: Binding affinity to histamine H2 receptor
Sequence of Histamine H2 receptor (P25021 whole entry): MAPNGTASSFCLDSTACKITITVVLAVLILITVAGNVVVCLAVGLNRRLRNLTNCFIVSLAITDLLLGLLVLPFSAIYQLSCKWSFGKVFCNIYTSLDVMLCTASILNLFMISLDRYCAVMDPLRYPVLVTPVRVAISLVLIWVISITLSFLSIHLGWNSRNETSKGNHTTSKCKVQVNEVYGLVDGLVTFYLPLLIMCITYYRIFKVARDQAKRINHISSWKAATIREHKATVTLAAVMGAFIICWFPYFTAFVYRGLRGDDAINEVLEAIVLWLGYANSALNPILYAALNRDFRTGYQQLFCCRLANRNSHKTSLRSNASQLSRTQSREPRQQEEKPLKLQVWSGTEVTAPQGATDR

[38] = biological target: Muscarinic acetylcholine receptor M1 (Homo sapiens, UniProt P11229); assay: Binding affinity to muscarinic M1 receptor
[39] = Binding affinity to NMDA receptor PCP binding site
[40] = biological target: Sodium-dependent dopamine transporter (Homo sapiens, UniProt Q01959); assay: Binding affinity to DAT
[41] = biological target: Alpha-1D adrenergic receptor (Homo sapiens, UniProt P25100); assay: Binding affinity to adrenergic Alpha-1D receptor
Sequence of Alpha-1D adrenergic receptor (P25100 whole entry): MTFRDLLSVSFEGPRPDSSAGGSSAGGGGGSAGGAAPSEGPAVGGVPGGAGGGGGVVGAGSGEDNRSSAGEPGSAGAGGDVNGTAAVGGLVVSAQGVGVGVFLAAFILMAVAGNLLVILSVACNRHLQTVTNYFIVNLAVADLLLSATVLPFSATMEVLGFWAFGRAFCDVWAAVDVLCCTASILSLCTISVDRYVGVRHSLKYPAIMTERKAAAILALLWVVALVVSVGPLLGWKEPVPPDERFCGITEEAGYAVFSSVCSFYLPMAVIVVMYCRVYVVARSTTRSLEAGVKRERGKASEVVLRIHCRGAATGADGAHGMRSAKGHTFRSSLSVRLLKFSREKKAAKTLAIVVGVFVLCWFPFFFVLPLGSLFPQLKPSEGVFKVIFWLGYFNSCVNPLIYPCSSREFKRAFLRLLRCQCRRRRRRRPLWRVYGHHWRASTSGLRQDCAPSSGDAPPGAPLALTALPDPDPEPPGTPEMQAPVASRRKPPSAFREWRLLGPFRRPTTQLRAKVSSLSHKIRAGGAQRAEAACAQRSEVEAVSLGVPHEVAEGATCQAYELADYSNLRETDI

[42] = biological target: Sodium-dependent noradrenaline transporter (Homo sapiens, UniProt P23975); assay: Binding affinity to NET
[43] = biological target: Muscarinic acetylcholine receptor M4 (Homo sapiens, UniProt P08173); assay: Binding affinity to muscarinic M4 receptor
[44] = biological target: Histamine H4 receptor (Homo sapiens, UniProt Q9H3N8); assay: Binding affinity to histamine H4 receptor
[45] = biological target: Metabotropic glutamate receptor 2 (Homo sapiens, UniProt Q14416); assay: Binding affinity to mGluR2 receptor
[46] = biological target: Alpha-1A adrenergic receptor (Homo sapiens, UniProt P35348); assay: Binding affinity to adrenergic alpha1A receptor
[47] = biological target: Metabotropic glutamate receptor 6 (Homo sapiens, UniProt O15303); assay: Binding affinity to mGluR6 receptor
[48] = biological target: Mu-type opioid receptor (Homo sapiens, UniProt P35372); assay: Binding affinity to MOR
[49] = biological target: 5-hydroxytryptamine receptor 1E (Homo sapiens, UniProt P28566); assay: Binding affinity to 5HT1E receptor
[50] = biological target: Metabotropic glutamate receptor 4 (Homo sapiens, UniProt Q14833); assay: Binding affinity to mGluR4 receptor
[51] = biological target: D(3) dopamine receptor (Homo sapiens, UniProt P35462); assay: Binding affinity to dopamine D3 receptor

SMILES: N#CCc1cccc(C#Cc2csc(N)n2)c1
- Ki [1]: 5.9 nM

SMILES: N#Cc1cccc(C#Cc2csc(Cl)n2)c1
- Ki [1]: 0.27 nM

SMILES: N#Cc1cccc(C#Cc2csc(I)n2)c1
- Ki [1]: 4.2 nM

SMILES: N#Cc1cccc(C#Cc2csc(Br)n2)c1
- Ki [1]: 3.7 nM

SMILES: N#Cc1cccc(C#Cc2csc(F)n2)c1
- Ki [1]: 1.6 nM

SMILES: N#CCc1cccc(C#Cc2csc(Cl)n2)c1
- Ki [1]: 3.1 nM

SMILES: COc1cccc(C#Cc2csc(Br)n2)c1
- Ki [1]: 22.3 nM

SMILES: Fc1nc(C#Cc2ccccc2)cs1
- Ki [1]: 122 nM

SMILES: N#Cc1cc(F)cc(C#Cc2csc(CF)n2)c1
- Ki [1]: 0.036 nM

SMILES: COc1cccc(C#Cc2csc(F)n2)c1
- Ki [1]: 22.7 nM

The remaining compounds from weak to strong by Ki [1], led by results:

- Ki [1]: 133 nM
SMILES: COc1cccc(C#Cc2csc(I)n2)c1

- Ki [1]: 23.3 nM
SMILES: N#CCc1cccc(C#Cc2csc(I)n2)c1

- Ki [1]: 18.6 nM
SMILES: COc1cccc(C#Cc2csc(N)n2)c1

- Ki [1]: 8.1 nM
SMILES: COc1cccc(C#Cc2csc(Cl)n2)c1

- Ki [1]: 3.9 nM
SMILES: N#CCc1cccc(C#Cc2csc(F)n2)c1

- Ki [1]: 3.3 nM
SMILES: N#CCc1cccc(C#Cc2csc(Br)n2)c1

- Ki [1]: 1.3 nM
SMILES: N#Cc1cc(F)cc(C#Cc2csc(I)n2)c1

- Ki [1]: 0.95 nM
SMILES: N#Cc1cc(F)cc(C#Cc2csc(Br)n2)c1

- Ki [1]: 0.9 nM
SMILES: N#Cc1cccc(C#Cc2csc(N)n2)c1

- Ki [1]: 0.4 nM
SMILES: N#Cc1cc(F)cc(C#Cc2csc(Cl)n2)c1

- Ki [2]: > 10 µM
- Ki [3]: > 10 µM
- Ki [4]: > 10 µM
- Ki [5]: > 10 µM
- Ki [6]: > 10 µM
- Ki [7]: > 10 µM
- Ki [8]: > 10 µM
- Ki [9]: > 10 µM
- Ki [10]: > 10 µM
- Ki [11]: > 10 µM
- Ki [1]: 0.28 nM
- Ki [12]: > 10 µM
- Ki [13]: > 10 µM
- Ki [14]: > 10 µM
- Ki [15]: > 10 µM
- Ki [16]: > 10 µM
- Ki [17]: > 10 µM
- Ki [18]: > 10 µM
- Ki [19]: > 10 µM
- Ki [20]: > 10 µM
- Ki [21]: > 10 µM
- Ki [22]: > 10 µM
- Ki [23]: > 10 µM
- Ki [24]: > 10 µM
- Ki [25]: > 10 µM
- Ki [26]: > 10 µM
- Ki [27]: > 10 µM
- Ki [28]: > 10 µM
- Ki [29]: > 10 µM
- Ki [30]: > 10 µM
- Ki [31]: > 10 µM
- Ki [32]: > 10 µM
- Ki [33]: > 10 µM
- Ki [34]: > 10 µM
- Ki [35]: > 10 µM
- Ki [36]: > 10 µM
- Ki [37]: > 10 µM
- Ki [38]: > 10 µM
- Ki [39]: > 10 µM
- Ki [40]: > 10 µM
- Ki [41]: > 10 µM
- Ki [42]: > 10 µM
- Ki [43]: > 10 µM
- Ki [44]: > 10 µM
- Ki [45]: > 10 µM
- Ki [46]: > 10 µM
- Ki [47]: > 10 µM
- Ki [48]: > 10 µM
- Ki [49]: > 10 µM
- Ki [50]: > 10 µM
- Ki [51]: > 10 µM
SMILES: N#Cc1cc(F)cc(C#Cc2csc(F)n2)c1

- Ki [1]: 0.25 nM
SMILES: N#Cc1cc(F)cc(C#Cc2csc(N)n2)c1

- Ki [1]: 0.08 nM
SMILES: Cc1nc(C#Cc2cc(F)cc(C#N)c2)cs1
